# Source: PubChem BioAssay
# iPSC survival up – hiPSC single-cell survival enhancement. ATPlite luminescence; 100% = ROCK inhibitor wells, 0% = DMSO. survival enhancement, % at 20 µM. 360,000 compounds, 0.044% hits; in the data active means survival enhancement above about 18%;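 further: cells exposed to compounds for 16 hours before the ATP read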
# Apaf-1 inh – inhibitors of human Apaf-1 apoptosome. reconstituted apoptosome caspase-3 activity, DEVD-Rh110 fluorescence. 330,000 compounds, 0.71% hits. O14727. inhibition, % at 20 µM; active means inhibition of at least 40% at 20 µM;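 further: plate controls were DMSO wells for no effect and DEVD-CHO caspase inhibitor wells for full effect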
#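 System: reconstituted apoptosome with Apaf-1, cytochrome c, caspase-9, procaspase-3, dATP; Signal: Rh110 fluorescence intensity; Schedule: 30 min compound preincubation, 50 min activation, room temperature; Reagent: cytochrome c trigger plus (Z-DEVD)2-Rh110 caspase-3 substrate.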
# beta cell repl – inducers of beta-cell replication in MIN6 cells. MIN6 cells proliferation, ATPlite luminescence, 48 h; cells starved in 0.2% serum; 100% = growth in 10% serum. proliferation, % at 10 µM. 330,000 compounds, 0.29% hits;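 active means compounds whose signal lies at least 3.5 SD above the mean of all wells on their plate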;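 further: 0% = DMSO-treated cells in low-serum medium and 100% = 10% serum control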
# MPTP block – blocks calcium-induced mitochondrial swelling. AID 602449. 360,000 compounds, 1.4% hits. isolated mouse mitochondria, Ca2+ swelling absorbance, 30 min. inhibition, % at 10 µM;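 active means inhibition of 50% or more, scaled per plate between neutral and stimulator controls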;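 further: 0% = DMSO wells given calcium and 100% = 1 mM EGTA wells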
# Granule exo inh – blocks lytic granule exocytosis; 360,000 compounds, 0.66% hits; AID 651702; TALL-104 LAMP-1 surface exposure, flow cytometry; cells stimulated with thapsigargin and PMA; inhibition, % at 10 µM;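 active means inhibition above about 55%, limit read from the data; inconclusive means no clear call, values can overlap the other calls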
# UBC13 inh – inhibitors of human UBC13 polyubiquitin chain formation | inhibition, % at 20 µM | P61088 | TR-FRET | 330,000 compounds, 0.47% hits; in the data active means inhibition above about 45%, passing the limit was not always enough; inconclusive means no clear call, values can overlap the other calls
# Target sequence (P61088 whole entry, looked up): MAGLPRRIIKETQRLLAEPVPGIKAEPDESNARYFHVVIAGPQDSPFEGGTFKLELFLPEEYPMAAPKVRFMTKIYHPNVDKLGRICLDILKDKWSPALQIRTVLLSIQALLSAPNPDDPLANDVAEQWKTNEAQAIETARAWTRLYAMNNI
# Casp3 counter – caspase-3 inhibition (UBC13 counter-screen); shares compounds with UBC13 inh; Recombinant caspase-3, Caspase-Glo 3/7 luminescence, 60 min; inhibition, % at 20 µM; 1,400 compounds, 4% hits; AID 488856;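 active means mean inhibition across replicates above about 26%, limit read from the data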;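 further: plate controls were DMSO with caspase-3 for no effect and DMSO wells lacking enzyme for full effect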
# Target sequence (P42574 whole entry, looked up): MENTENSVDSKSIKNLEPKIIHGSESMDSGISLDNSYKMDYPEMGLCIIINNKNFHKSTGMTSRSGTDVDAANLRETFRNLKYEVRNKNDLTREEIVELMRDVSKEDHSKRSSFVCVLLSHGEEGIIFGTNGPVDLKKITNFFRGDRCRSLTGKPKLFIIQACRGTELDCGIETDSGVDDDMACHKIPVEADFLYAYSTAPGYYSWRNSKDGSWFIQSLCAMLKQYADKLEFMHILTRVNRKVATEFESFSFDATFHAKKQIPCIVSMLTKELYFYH
# UBC13 conf – human UBC13 polyubiquitin inhibition, confirmed; 1,400 compounds, 68% hits; AID 488859; inhibition, % at 10 µM; shares compounds with UBC13 inh; UBC13 polyubiquitination, TR-FRET, biochemical; in the data active means inhibition above about 45%; inconclusive means no clear call, values can overlap the other calls
# * marks the source's active call; other numbers are inactive results; ? = inconclusive; · = no result shown. The list is not random: actives were taken first. Their share in the collection is about 3%.
SMILES,iPSC survival up,Apaf-1 inh,beta cell repl,MPTP block,Granule exo inh,UBC13 inh,Casp3 counter,UBC13 conf
Fc1cccc(-n2cc(-c3ccccc3)c3c(=S)nc[nH]c32)c1,0,10,-4,0,-6,56*,0,?
Cc1nc([N+](=O)[O-])c(Sc2nc3ccccc3[nH]2)n1Cc1ccccc1,-2,-2,-2,1,-4,-9,·,·
COc1ccc(OC)c(/C=C/C(=O)OCC(=O)c2c(N)n(C)c(=O)n(C)c2=O)c1,0,-5,6,0,2,46*,-4,43
COc1ccc(Br)cc1/C=N/n1nnnc1N,0,-2,0,0,-4,9,·,·
CC1CC(C)CN(CCCNC(=O)c2cc3c(s2)-c2ccccc2OC3)C1 (configuration not stated),0,13,-8,1,15,45*,-2,55*
COc1ccc(-c2nc3ccc(Cl)cn3c2Cc2ccc(C)cc2)cc1OC,0,·,·,0,-5,·,·,·
O=C(C[C@@H]1C/C=C\C[C@H](Cc2ccc(F)cc2)C(=O)OC[C@H]2CCCN2C1=O)N[C@H](CO)Cc1ccccc1,-3,17,-3,0,41,-8,·,·
COc1cc(/C=N/NC(=O)CSCc2ccc([N+](=O)[O-])cc2)cc(OC)c1OC,-1,-1,-2,1,-3,86*,0,103*
NC1=NC[C@@H](Cc2ccc(O)cc2)N1CCc1cc(C(F)(F)F)cc(C(F)(F)F)c1,-1,31,4,2,-10,64*,-4,36
Cc1ccc2sc(N(CCCN(C)C)C(=O)c3ccc(S(=O)(=O)N(C)C)cc3)nc2c1C,-4,6,-4,-2,10,13,·,·
COC(=O)c1c(NC(=O)COC(=O)C2CCC2)sc(C)c1C,0,21,4,1,0,-2,·,·
CCc1ccc(NC(=O)Cn2c(=O)n(CCC(=O)NC3CCN(Cc4ccccc4)CC3)c(=O)c3ccccc32)cc1,1,-5,-2,-1,6,16,·,·
Fc1ccccc1-c1nc(N2CCCCC2)c2ccccc2n1,-1,12,-1,2,2,-4,·,·
CCCCN(CC)CCNC(=O)c1cc2c(=O)n(C)c3ccccc3c2n1C,0,7,-6,-1,8,57*,-1,53*
COc1ccc(-c2c3c(nc4sc(C(=O)Nc5ccccc5)c(N)c24)CCC3)cc1,-4,11,1,3,0,46*,2,38
Nc1ccn([C@@H]2O[C@H](CNCc3cccc4c3sc3ccccc34)[C@@H](O)[C@H]2O)c(=O)n1,-1,·,·,-1,1,·,·,·
Cc1noc(C)c1S(=O)(=O)Nc1ccc(C(C)C)cc1,1,0,-1,0,-4,12,·,·
Cc1cccc(COC[C@H](CC(C)C)N2CCN(C(=O)c3ccc(C(C)(C)C)cc3)CCC2=O)c1,0,·,·,-1,2,·,·,·
CCCC(C(=O)NC(C)(C)C)N(CC1CCCO1)C(=O)c1snc(C(N)=O)c1N (configuration not stated),0,0,-1,2,-15,51*,1,52*
O=C(NCCCN1CCCC1)c1ccc2c(c1)N(Cc1ccccc1)CCS2,-1,-10,-5,5,1,55*,-2,69*
COc1ccc(C[C@H]2CN3C(=NC[C@@H]3Cc3ccccc3)N2CCNC(=O)CCC2CCCCC2)cc1,-4,52*,-8,2,15,78*,-2,69*
COCCCNC(=O)C[C@@H]1C[C@@]2(C(=O)OC)CCCCC=C2N(Cc2ccc(Cl)cc2Cl)C1=O,0,·,·,-1,-7,·,·,·
CCCCCC(=O)N/N=C/c1ccc([N+](=O)[O-])o1,0,6,-4,2,0,-11,·,·
COc1ccccc1NC(=O)COc1cccnc1[N+](=O)[O-],0,-3,6,0,2,46*,0,27
Cc1ccc(NC(=O)c2c(C)noc2-c2snnc2C)cc1,0,6,-1,5,-8,5,·,·
SMILES,iPSC survival up,Apaf-1 inh,beta cell repl,MPTP block,Granule exo inh,UBC13 inh,Casp3 counter,UBC13 conf
Cc1ccc(NC(=O)CSc2ncnc3ccccc23)cc1S(=O)(=O)N1CCOCC1,0,-23,0,24,25,51*,0,34
O=C(Cc1ccc(Cl)cc1)Nc1ccc(Br)cn1,0,2,-4,3,-4,8,·,·
CCCC[C@@H]1CNCCN1CCc1cc(C(F)(F)F)cc(C(F)(F)F)c1,-4,19,-8,1,-5,55*,-1,37
CCOC(=O)C1=C(c2ccccc2)O/C(=C(\C(=O)OC)C(F)(F)F)S1,1,0,-1,-2,0,51*,1,44
NS(=O)(=O)c1cccc(NC(=O)c2ccccc2NS(=O)(=O)c2ccc(F)cc2)c1,0,2,0,0,-3,10,·,·
Cc1ccsc1CNc1ncnc2ccc(-c3c(C)noc3C)cc12,1,13,-6,4,-4,46*,1,44
Cc1ccc(-c2csc3ncnc(N4CCN(S(=O)(=O)c5ccc(C#N)cc5)CC4)c23)cc1,-2,·,·,0,-7,·,·,·
O=C(O)c1ccc(N2C(=O)/C(=C/C=C/c3ccccc3)SC2=S)cc1,-1,-9,-4,1,8,-10,·,·
CC[C@H]1CN2CCc3cc(OC)c(OC)cc3C2C[C@@H]1C[C@H]1NCCc2cc(OC)c(OC)cc21 (some centres not stated),-4,-10,-8,·,-2,53*,3,10
Cc1ccc(S(=O)(=O)N2CCCC(C(=O)NNCC(=O)Nc3cc(F)ccc3F)C2)cc1 (configuration not stated),-3,-1,-2,1,5,48*,3,33
CCOC(=O)c1cccc(Nc2nc(-c3cccnc3)nc3ccccc23)c1,-1,20,-4,1,0,60*,-4,70*
COCC1CCN(C(=O)c2cc(COc3ccc(-n4cncn4)cc3)on2)CC1,0,2,-4,2,2,0,·,·
CCOC(=O)CSc1nc(C(C)(C)C)cc(C(F)(F)F)c1C#N,3,12,4,-1,0,47*,1,33
O=C(CSc1cc(Cl)ccc1Cl)NCC(=O)Nc1ccc(F)c(F)c1F,-1,13,0,6,3,71*,-1,79*
CC(C)Cn1c(=O)c(C(=O)Nc2ccccc2S(N)(=O)=O)c(O)c2ccccc21,2,6,-6,-3,-1,69*,-3,2
C#CCOCCOCCOCCNc1nc(N2CCN(C(=O)[C@H](Cc3ccc(O)cc3)n3cc([C@@H](N)CC(C)C)nn3)CC2)nc(N2CCN(C(=O)[C@H](Cc3cc4ccccc4[nH]3)n3cc([C@@H](N)CC(C)C)nn3)CC2)n1,·,27,3,·,·,80*,-4,62*
